Experimental data of several laboratories.
Each line is one published result; the experiments were not run side by side.

With `C[C@H](Cn1cnc2c(N)ncnc21)OCP(=O)(O)OCCCOCCCCCCCCCCCCC#C[Si](C)(C)C.N` the half-life was > 2 h (metabolic stability; CD-1 mouse, liver microsomes; 3 µM, pH 7.4).
With `Cc1ncc(C)n2nc(/C=C/c3nc(N4CCCC4)cc(N4CCOCC4)n3)nc12` the concentration was 50 ng/mL (male Fischer 344 rat, plasma; oral, 0.3 mg/kg, 1 h).
`N#C[C@@H]1CC(F)(F)CN1C(=O)CNC(=O)c1ccnc2ccc(OCCCN3CCN(C(=O)CN4CCN(CC(=O)[O-])CCN(CC(=O)[O-])CC4)CC3)cc12.[18F-].[Al+3]` has a tracer uptake of 1.05 %ID/g (rat, stomach; intravenous, 2 h).
`O=C(Nc1cccnn1)N1CCN([C@@H]2CCOc3cc(C(F)(F)F)ccc32)CC1` gave a concentration of 125 ng/mL (male Sprague-Dawley rat, plasma; oral, 1 mg/kg, 1 h).
The half-life of `C[C@H](Cn1cnc2c(N)ncnc21)OCP(=O)(O)OCCCOCCCCCCCCCCCCCC#CC(F)(F)F.N` is reported as > 2 h (metabolic stability; CD-1 mouse, liver microsomes; 3 µM, pH 7.4).
`Cc1cc(C)nc(Nc2ncc(C(=O)NCCc3c(C)[nH]c4ccccc34)cn2)c1` has a half-life of 0.0783 h (metabolic stability; mouse, liver microsomes; 1 µM).
The C0 of `CC(C)(C)[C@H](NC(=O)[C@H](CCONC(=N)N)NC(=O)Cc1ccc(CNC(=N)N)cc1)C(=O)N[C@@H](CCONC(=N)N)C(=O)NCc1ccc(C(=N)N)cc1` is reported as 2080 ng/mL (male Sprague-Dawley rat, plasma; intravenous, 1 mg/kg).
The half-life of `Cl.Cl.O=C(CCN1CCCCC1)c1ccc(-c2ccc(C(=O)CCN3CCCCC3)cc2)cc1` is reported as 8.23 h (Sprague-Dawley rat, plasma; oral, 100 mg/kg).
For `N=c1c2c(-c3ccccc3)c(-c3ccccc3)n(Cc3ccccc3)c2ncn1[C@H]1CC[C@H](O)CC1`, the half-life was > 2 h (metabolic stability; mouse, liver microsomes; 1 µM).
